Series [1] is described as follows: Urinary recovery in male CD-1 mice after po administration of 20 mg/kg. Also on record: dose 20 mg/kg, route oral. The format is ADME, organism-based. To be noted: CD-1, mouse, urine. In outline: (§1)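 Male CD-1 mice received 20 mg/kg in 0.9% saline, orally or subcutaneously. Cumulative urine over 0–4 h was collected from metabolism cages into 0.1 M sodium citrate, pH 6.5, and stored at -70 °C. Drug levels were measured by agar well diffusion bioassay (E. coli ATCC4157 or Proteus providentia XC24) against spiked standard curves. Half-life = 0.693/β (terminal slope); urinary recovery as % of dose.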

Series [2] relates to Escherichia coli. The series is described as follows: Minimum inhibitory concentration against Escherichia coli EC14 after po administration in mice. Format: functional.
Another series deals with Klebsiella pneumoniae. The series is described as follows: In vitro antibacterial activity against Klebsiella X26. The format is functional.
The subject of a further series is Pseudomonas aeruginosa. The series is described as follows: In vitro antibacterial activity against Pseudomonas PS72. The format is functional.
A short description of series [3]: Half-life period in male CD-1 mice after sc administration of 20 mg/kg. Format: ADME, organism-based. Also on record: dose 20 mg/kg, route subcutaneous. As to conditions: CD-1, mouse, in vivo. The method, boiled down:
as §1

Series [4] relates to Escherichia coli. The series is described as follows: Effective dose against Escherichia coli EC14 after sc administration in mice. The format is functional.
The nature of series [5]: Plasma binding expressed as percentage in rats […]. Format: ADME, organism-based. As to conditions: rat, iv, read-out: Plasma binding (converted). The method, boiled down:
(§2)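 Binding was measured in vitro in pooled Sprague-Dawley rat plasma at a drug concentration of 20 μg/mL by ultrafiltration and reported as % bound.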

The nature of series [6]: Maximum concentration in male CD-1 mice after sc administration of 20 mg/kg. Format: ADME, organism-based. Also on record: dose 20 mg/kg, route subcutaneous. As to conditions: CD-1, mouse, in vivo. The method, boiled down: as §1
In series [7] the test system is Streptococcus pyogenes. The series is described as follows: Minimum inhibitory concentration against Streptococcus pyogenes (C203) after po administration in mice. Format: functional.
A short description of series [8]: Plasma half-life in rats after intravenous administration. Format: ADME, organism-based. To be noted: rat. In outline: (§3)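 Male Sprague-Dawley rats were given 20 mg/kg IV in 0.9% saline through an indwelling jugular cannula, which was also used for serial blood sampling. Plasma and cumulative urine (citrate pH 6.5, metabolism cages) were collected over 6 h and stored at -70 °C. Levels were measured by agar well diffusion bioassay against standard curves in plasma or citrate. Half-life = 0.693/β; recovery as % of dose.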

The test system of another series is Streptococcus pneumoniae. The series is described as follows: In vitro antibacterial activity against Streptococcus pneumoniae PARK. Format: functional.
Series [9] concerns Streptococcus pyogenes. The series is described as follows: Effective dose against Streptococcus pyogenes (C203) after po administration in mice. Format: functional.
The test system of series [10] is Staphylococcus epidermidis. The series is described as follows: In vitro antibacterial activity against Staphylococcus epidermidis 222. The format is functional.
Another series relates to Klebsiella aerogenes. The series is described as follows: In vitro antibacterial activity against Enterobacter aerogenes C32. Format: functional.
Another series has as its system Haemophilus influenzae. The series is described as follows: In vitro antibacterial activity against Haemophilus influenza C.L. Format: functional.
A short description of series [11]: Half-life period in male rats after iv administration of 20 mg/kg. Also on record: dose 20 mg/kg, route intravenous. As to conditions: rat, in vivo. The format is ADME, organism-based. In outline: as §3
The test system of series [12] is Streptococcus pyogenes. The series is described as follows: Minimum inhibitory concentration against Streptococcus pyogenes (C203) after sc administration in mice. Format: functional.
For series [13], the system named is Escherichia coli. The series is described as follows: In vitro antibacterial activity against Escherichia coli EC14. The format is functional.
The subject of series [14] is Escherichia coli. The series is described as follows: Effective dose against Escherichia coli EC14 after po administration in mice. The format is functional.
In series [15] the test system is Escherichia coli. The series is described as follows: Minimum inhibitory concentration against Escherichia coli EC14 after sc administration in mice. The format is functional.
The nature of series [16]: Maximum concentration in male rats after iv administration of 20 mg/kg. The format is ADME, organism-based. The arrangement: dose 20 mg/kg, route intravenous. As to conditions: rat, in vivo. The method, boiled down:
as §3

A further series has as its system Staphylococcus aureus. The series is described as follows: In vitro antibacterial activity against Staphylococcus aureus X1.1. Format: functional.
The test system of series [17] is Streptococcus pyogenes. The series is described as follows: Effective dose against Streptococcus pyogenes (C203) after sc administration in mice. The format is functional.
The nature of series [18]: Urinary recovery in male rats after iv administration of 20 mg/kg. The format is ADME, organism-based. Also on record: dose 20 mg/kg, route intravenous. To be noted: rat, urine. The method, boiled down:
as §3

A short description of series [19]: Urinary recovery expressed as percentage dose in male CD-1 mice after po administration of 20 mg/kg. The format is ADME, organism-based. The arrangement: dose 20 mg/kg, route oral. To be noted: CD-1, mouse, urine. The method, boiled down:
as §1

Series [20] is described as follows: Plasma binding in male rats […] expressed as percentage of plasma binding. The format is ADME, organism-based. As to conditions: rat, iv, read-out: Plasma binding (converted). In outline:
as §2

Series [21] in a line: Urinary recovery expressed as percentage dose in male rats after iv administration of 20 mg/kg. Format: ADME, organism-based. Also on record: dose 20 mg/kg, route intravenous. As to conditions: rat, urine. In outline: as §3

Values after ≈ are worked out from the molar mass of the structure shown.

Consider `CO/N=C(\C(=O)NC1CN2CC(S(C)(=O)=O)=C(C(=O)O)N2C1=O)c1csc(N)n1` (stereo not drawn), for which the dose excreted is under 2% in series [1] and 80.4% in series [18]. Also, the MIC in the series with Escherichia coli [2] is 0.06 µg/mL (≈ 0.135 µM); in the series with Klebsiella pneumoniae, 0.125 µg/mL (≈ 0.281 µM); against Pseudomonas aeruginosa, over 128 µg/mL; with Streptococcus pyogenes [7] it was 0.03 µg/mL (≈ 0.0675 µM); in the series on Streptococcus pneumoniae, 0.25 µg/mL (≈ 0.562 µM); in series [10], 64 µg/mL (≈ 144 µM). Also, the MIC against Klebsiella aerogenes is 0.25 µg/mL (≈ 0.562 µM); against Haemophilus influenzae, 0.5 µg/mL (≈ 1.12 µM); against Streptococcus pyogenes [12] it was 0.03 µg/mL (≈ 0.0675 µM); against Escherichia coli [13] it was 0.06 µg/mL (≈ 0.135 µM); against Escherichia coli [15] it was 0.06 µg/mL (≈ 0.135 µM); with Staphylococcus aureus it was 32 µg/mL (≈ 72 µM). Also, the half-life in series [3] was determined as 10.6 min; in [8], 25 min; in series [11] it was 24.7 min. The ED50 with Escherichia coli [4] is under 0.625 mg/kg; with Streptococcus pyogenes [9] it was 13.5 mg/kg; in the series on Escherichia coli [14], 7.93 mg/kg; in the series with Streptococcus pyogenes [17], 1.8 mg/kg. Also, the fraction unbound in [5] is 0.78. Also, the Cmax in series [6] was determined as 53.8 µg/mL; in [16], 120 µg/mL.

Turning to `CO/N=C(\C(=O)N[C@H]1CN2CC(C#N)=C(C(=O)O)N2C1=O)c1csc(N)n1`, the values for the dose excreted in series [19] and in series [21] were under 2% and 87.8%, respectively. The MIC is 0.25 µg/mL (≈ 0.639 µM) in the series with Escherichia coli [2]; 0.25 µg/mL (≈ 0.639 µM) in the series on Klebsiella pneumoniae; over 128 µg/mL against Pseudomonas aeruginosa; 0.25 µg/mL (≈ 0.639 µM) with Streptococcus pyogenes [7]; 0.25 µg/mL (≈ 0.639 µM) against Streptococcus pneumoniae; 64 µg/mL (≈ 164 µM) in series [10]. Moreover, the MIC against Klebsiella aerogenes came out at 1 µg/mL (≈ 2.56 µM); in the series on Haemophilus influenzae, 0.5 µg/mL (≈ 1.28 µM); in the series on Streptococcus pyogenes [12] it was 0.25 µg/mL (≈ 0.639 µM); against Escherichia coli [13], 0.25 µg/mL (≈ 0.639 µM); against Escherichia coli [15] it was 0.25 µg/mL (≈ 0.639 µM); in the series on Staphylococcus aureus, 64 µg/mL (≈ 164 µM). Moreover, the values for the half-life in series [3], in [8] and in [11] were 12.2 min, 18 min and 17.9 min, respectively. Also, the ED50 is 0.67 mg/kg in the series on Escherichia coli [4], 6.68 mg/kg in the series on Streptococcus pyogenes [9], 7.87 mg/kg in the series with Escherichia coli [14] and 0.625 mg/kg in the series with Streptococcus pyogenes [17]. The Cmax is 71 µg/mL in series [6] and 120 µg/mL in series [16]. Also, the fraction unbound in series [20] was 0.585.

A word on the half-life: it is the time needed for the level to fall by half in the phase considered. One may read the ED50 as the midpoint of the dose-response relation. The low end stands for an effect at a small dose, the high end for a need for a large dose. Usually Cmax stands for the maximum level reached in the sampled fluid or tissue.

(Values after ChEMBL document CHEMBL1126865, “Structure-activity relationship within a series of pyrazolidinone antibacterial agents. 2. Effect of side-chain modification on in vitro activity and pharmacokinetic parameters” (J Med Chem, 1993).)
